STAT1 activator – activators of IFN-gamma induced STAT1 signaling. NIH 3T3 STAT1-luciferase reporter, luminescence; 100% = IFN-gamma alone, no compound. activation (% of control), % at 5.5 µM. hit rate 2.6% among 200,000;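 active means activation above the screen-wide mean activation plus 3 SD, cut at about 130% in these data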;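 further: raw ratio to IFN-gamma control signal so 100% means no change and 0% no light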
APP 5'UTR act – activates APP 5'UTR luciferase reporter; SH-SY5Y APP 5'UTR luciferase reporter, luminescence; zero percent = DMSO vehicle wells; activation, % at 2 µM; hit rate 1% among 190,000;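 active means activation above a set limit, based on mean plus 3 SD of controls, cut at about 140% in these data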
FLuc act counter – affects firefly luciferase, flagging false hits in luciferase stimulation screens | P08659 | ATPlite luciferase biochemical, luminescence, 10 min; 0 = ATP-free wells, 1 = DMSO control | activation factor at 10 µM | 200,000 tested, under 10 active | AID 1027;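 active means luciferase activation factor, scaled between plate controls, of at least 2 with compound at 10 µM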
Target sequence (P08659 whole entry, looked up): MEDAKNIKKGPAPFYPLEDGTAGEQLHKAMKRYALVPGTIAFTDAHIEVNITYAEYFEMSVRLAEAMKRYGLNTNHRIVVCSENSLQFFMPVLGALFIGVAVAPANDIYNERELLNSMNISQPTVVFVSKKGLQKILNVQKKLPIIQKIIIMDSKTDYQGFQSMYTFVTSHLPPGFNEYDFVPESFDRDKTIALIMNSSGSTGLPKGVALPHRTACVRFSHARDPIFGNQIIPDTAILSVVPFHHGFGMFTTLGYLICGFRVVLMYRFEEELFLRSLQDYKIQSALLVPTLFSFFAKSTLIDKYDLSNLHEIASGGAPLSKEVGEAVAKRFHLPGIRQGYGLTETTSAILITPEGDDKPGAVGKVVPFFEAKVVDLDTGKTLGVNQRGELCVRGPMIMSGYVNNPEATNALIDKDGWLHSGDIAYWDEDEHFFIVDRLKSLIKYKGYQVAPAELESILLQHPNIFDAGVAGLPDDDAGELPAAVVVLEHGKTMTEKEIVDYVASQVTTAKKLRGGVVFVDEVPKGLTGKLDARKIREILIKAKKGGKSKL
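System: cell-free luciferase reagent; medium: PBS as buffer for the ATP substrate; doses: test compounds dosed from 2 mM stocks in 100% DMSO; incubation: 10 min, room temperature; measured by: luminescence from luciferase reaction; read-out: luciferase activation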
FLuc inhib CS – Photinus pyralis luciferase inhibition counter-screen | ATPLite firefly luciferase biochemical luminescence, 10 min | inhibition, % at 10 µM | hit rate 1.5% among 200,000;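 active means inhibition above about 50% when tested at 10 µM, limit read from the data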
NF-kB expr up – NF-kB expression increase, human neuronal cells; AID 1239; NF-kB reporter expression; active compounds read high; hit rate 1.6% among 190,000; fold change at 12.5 µM; in the data active means fold change above about 3.3
An asterisk follows results filed as active; · = not tested or not shown. Hits are enriched below; roughly 4.1% of the tested compounds scored in any of these assays.

SMILES | STAT1 activator | APP 5'UTR act | FLuc act counter | FLuc inhib CS | NF-kB expr up
CCOC(=O)N1CCN(C(=O)CCSc2ccc(C)cc2)CC1 | 105 | 22 | 1.1 | -5 | 1.3
Nc1ccc(-c2nc3ccc(C(=O)O)cc3s2)cc1 | 20 | -67 | 0.2 | 76* | 9.2*
Cc1cccc(C(=O)O/N=C2\CCCc3ccccc32)c1 | 101 | 4 | 0.2 | 81* | 1.8
CN(CCCC1CCCC1)C(=O)CCc1nnc(-c2ccccc2)o1 | 148* | 90 | 0.9 | 7 | 3.3
C=CC(=O)NC(NC(=O)C=C)c1ccc(Br)cc1 | 97 | -1 | 1 | -2 | 3.3*
O=C(O)c1ccc(Cl)c(NC(=O)C2CCCN2S(=O)(=O)c2cccc3nsnc23)c1 (stereo not drawn) | 98 | -1 | 1 | -2 | 1.1
c1ccc(SCc2nc(-c3ccncc3)no2)cc1 | 129* | 11 | 0.9 | 7 | 1.9
CC(C)c1cc(C(=O)Nc2ccc3c(c2)OCO3)no1 | 116 | 145* | 0.5 | 45 | 6.4*
COc1ccc(OC)c(C(=O)c2coc3ccc(OC(C)=O)cc23)c1 | 101 | 14 | 1.1 | -6 | 1.4
Cc1ccccc1NC(=O)N1c2ccccc2CC1C (stereo not drawn) | 113 | -5 | 1 | 0 | 1.4
Cc1cc(NC(=O)c2ccc3c(c2)OCO3)no1 | 118 | 92 | 0.4 | 62* | 2.9
COc1ccc(OC)c(NC(=O)c2cc3ccccc3o2)c1 | 108 | 2 | 1 | 4 | 1.1
C=CCOc1c(Cl)cc(CNc2ccc(N(C)C)cc2)cc1OC | 137* | 67 | 1 | 0 | 0.7
COC(=O)C1C(=O)c2c([nH]c(C(=O)OCC3CCCO3)c2C)CC1C (stereo not drawn) | 120 | 89 | 0.5 | 54* | 1.9
Cc1cc(S(=O)(=O)N2CCN(c3ncccn3)CC2)ccc1-n1cnnn1 | 99 | 1 | 1.1 | -5 | 0.81
Cc1ccc(/C=N/NC(=O)c2ccoc2C)o1 | 132* | 28 | 0.9 | 8 | 1.7
CC1CCCC(C)N1/N=C/c1ccc(C#N)cc1 (stereo not drawn) | 109 | -4 | 1 | -2 | 1.2
CCC1(C)CC(c2nc(-c3ccc(OC)cc3)cs2)CCS1 (stereo not drawn) | 110 | 16 | 1 | -3 | 1.2
CC(C)C(=O)Nc1cccc(-c2nc3ccccc3o2)c1 | 120 | · | 1 | -2 | 1.6
COCc1c(C(=O)N/N=C/c2cccc3ccccc23)nnn1-c1nonc1N | 106 | -9 | 1 | 4 | 1.1
CCOc1ccc(Oc2c(/C=N/NC(=O)C3CC3)c(C)nn2-c2ccccc2)cc1 | 93 | 10 | 1 | 3 | 0.88
CCOC(=O)CC1C(=O)NC2CCCCC2N1C(=O)Nc1ccc(Cl)cc1 (stereo not drawn) | 100 | 2 | 1 | -4 | 1.1
COc1cc(/C=C/[N+](=O)[O-])ccc1OCc1cccc(C(=O)O)c1 | 17 | -58 | 0.6 | 36 | 4.4*
N=c1c(-c2nc3ccccc3[nH]2)cc(C(=O)c2cccs2)nn1-c1ccc(Cl)cc1 | 94 | 20 | · | · | ·
CCSc1ccc(-c2ccco2)nn1 | 117 | 29 | 0.8 | 18 | 1.2
SMILES | STAT1 activator | APP 5'UTR act | FLuc act counter | FLuc inhib CS | NF-kB expr up
Cc1ccc(NC(=O)N2CCc3ccccc32)cc1C | 93 | 160* | 0.1 | 86* | 9.2*
O=C(Nc1nc(-c2ccc(Oc3ccccc3)cc2)cs1)C1=COCCO1 | 94 | 5 | 1 | -4 | 1
CCc1nnc(NS(=O)(=O)c2ccc(N/C=C\C(=O)c3ccc(C)cc3)cc2)s1 | 102 | 14 | 1 | 2 | 1.2
CCc1cccc(Nc2cc(C)nc3ncnn23)c1 | 104 | 15 | 1.1 | -12 | 0.84
O=C(NC1CCCCCC1)c1ccc(CN2CCOCC2)cc1 | 110 | 55 | 0.8 | 16 | 2.1
COc1cc(C(c2c(C)[nH][nH]c2=O)c2c(C)[nH][nH]c2=O)ccc1OCc1ccc([N+](=O)[O-])cc1 | 111 | · | 1 | -2 | 3.8*
Cc1ccc2nc(NC(=O)COC(=O)c3ccncc3)sc2c1 | 123 | 25 | 0.9 | 7 | 1.9
O=S(=O)(c1ccccc1)c1cnc(-c2ccccc2)nc1N1CCCCC1 | 145* | -5 | 1 | 0 | 1.6
O=C(/C=C\Nc1ccccn1)c1ccc(Cl)cc1 | 50 | 175* | 0.1 | 91* | 1.8
COc1ccccc1-c1cc(SC)c(C#N)c(=O)o1 | 133* | -1 | 1.1 | -6 | 1.7
NNC(=O)CSc1cccc2cccnc12 | 101 | 40 | 1 | -1 | 1
Cc1ccnc(NC(=S)NC(=O)c2ccco2)c1 | 130* | 149* | 0.4 | 61* | 4.7*
